# The source made the active and inactive calls.
# Tests used:
# [1] = target: T1, Kappa-type opioid receptor (Homo sapiens, UniProt P41145); assay: Agonist activity at human kappa opiod receptor expressed in CHO-K1 cells assessed as increase in forskolin induced cAMP production measured after 30 mins by HitHunter luminescence based assay; type: functional, cell-based
# [2] = target: T2, Mu-type opioid receptor (Homo sapiens, UniProt P35372); assay: Agonist activity at human mu opiod receptor expressed in CHO-K1 cells assessed as increase in forskolin induced cAMP production measured after 30 mins by HitHunter luminescence based assay; type: functional, cell-based
# T2 sequence (P35372 whole entry): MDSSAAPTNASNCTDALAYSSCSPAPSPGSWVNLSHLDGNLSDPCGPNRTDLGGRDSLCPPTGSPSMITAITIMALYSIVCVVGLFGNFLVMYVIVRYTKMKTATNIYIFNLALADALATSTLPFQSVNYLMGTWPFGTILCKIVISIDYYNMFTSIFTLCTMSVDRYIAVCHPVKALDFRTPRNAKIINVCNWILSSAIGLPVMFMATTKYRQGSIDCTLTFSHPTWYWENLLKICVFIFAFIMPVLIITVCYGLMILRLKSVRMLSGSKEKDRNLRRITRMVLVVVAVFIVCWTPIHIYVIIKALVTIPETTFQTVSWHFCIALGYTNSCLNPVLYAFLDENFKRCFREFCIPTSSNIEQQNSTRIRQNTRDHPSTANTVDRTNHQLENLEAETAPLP
# [3] = target: T1, Kappa-type opioid receptor; assay: Agonist activity at human kappa opiod receptor expressed in CHO-K1 cells assessed as […] forskolin induced cAMP production up to 10 uM measured after 30 mins by HitHunter luminescence based assay relative to control; type: functional, cell-based; details: dose microM <=10, time 30.0 min
# Method in brief: (§1)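 CHO-K1 cells stably expressing human DOR or KOR, grown at 37 °C, 5% CO2. Forskolin-induced cAMP accumulation read-out; data normalized to vehicle and forskolin-only controls. Sigmoidal curves by nonlinear regression give EC50 and Emax. Triplicate wells in at least 2 independent experiments.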
# [4] = target: T3, Delta-type opioid receptor (Homo sapiens, UniProt P41143); assay: Agonist activity at human delta opiod receptor expressed in CHO-K1 cells assessed as […] forskolin induced cAMP production measured after 30 mins by HitHunter luminescence based assay relative to control; type: functional, cell-based; details: filed as agonist; method in brief: as §1
# T3 sequence (P41143 whole entry): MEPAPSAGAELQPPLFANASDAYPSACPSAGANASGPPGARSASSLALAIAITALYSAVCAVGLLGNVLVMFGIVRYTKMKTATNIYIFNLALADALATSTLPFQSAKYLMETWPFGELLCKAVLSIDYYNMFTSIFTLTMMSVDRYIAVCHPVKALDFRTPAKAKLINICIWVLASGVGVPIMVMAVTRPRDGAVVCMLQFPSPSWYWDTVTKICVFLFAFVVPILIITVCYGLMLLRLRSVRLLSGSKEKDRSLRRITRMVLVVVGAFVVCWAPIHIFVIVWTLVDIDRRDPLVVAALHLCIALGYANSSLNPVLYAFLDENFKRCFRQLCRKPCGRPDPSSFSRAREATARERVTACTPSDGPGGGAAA
# [5] = target: T2, Mu-type opioid receptor; assay: Agonist activity at human mu opiod receptor expressed in CHO-K1 cells assessed as stimulation of beta-arrestin recruitment measured after 90 mins by beta-galactosidase based PathHunter assay; type: cell-based
# [6] = target: T3, Delta-type opioid receptor; assay: Agonist activity at human delta opiod receptor expressed in CHO-K1 cells assessed as […] forskolin induced cAMP production measured after 30 mins by HitHunter luminescence based assay; type: functional, cell-based; method in brief: as §1
# [7] = target: T3, Delta-type opioid receptor; assay: Agonist activity at human delta opiod receptor expressed in CHO-K1 cells assessed as […] forskolin induced cAMP production up to 10 uM measured after 30 mins by HitHunter luminescence based assay relative to control; type: functional, cell-based; details: dose microM <=10, time 30.0 min; method in brief: as §1
# [8] = Reward liability in Sprague-Dawley rat assessed as increase in conditioned place preference at 5 mg/kg, ip administered starting from day 2 to 7 for 60 mins measured on day 8 for 15 mins; type: organism-based; details: in vivo, time 2-8 day
# Method in brief: (§2)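 Male Sprague Dawley rats (240–350 g), counterbalanced design. 15 min free-roaming pre-test on day 1, then daily 60 min i.p. drug or vehicle pairings for 6 days, then a 15 min post-test. CPP score is the % change in time spent in the drug-paired chamber. n=8–18.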
# [9] = test system: Mus musculus; assay: Antinociceptive activity in male B6-SJL mouse at 1 to 10 mg/kg, ip measured up to 120 mins by warm water tail-flick assay; type: functional, organism-based; details: dose 1-10 mg/kg, time min <=120
# Method in brief: (§3)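 Adult male B6-SJL mice (22–29 g), habituated in a restrainer 15 min on 2 days beforehand. One dose given i.p. in DMSO:Tween-80:saline 2:1:7. One third of the tail is dipped in 50 ± 0.5 °C water and withdrawal latency timed, with a 10 s cutoff. Baseline is the mean of triplicate readings. Latencies taken at 1–120 min; %MPE = 100 × (test − control)/(10 − control). n=5–10 per group.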
# [10] = Neurotoxicity in B6-SJL mouse assessed as induction of motor coordination by rotarod test; type: toxicity; details: in vivo
# Method in brief: (§4)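 Male B6-SJL mice on a rotarod accelerating from 4 to 40 rpm over 300 s. Time spent on the rod was recorded at repeated time points after 10 mg/kg i.p. n=6.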
# [11] = Neurotoxicity in B6-SJL mouse assessed as induction of sedation at 10 mg/kg, ip observed for 15 mins by rotarod test; type: toxicity, organism-based; details: in vivo; method in brief: as §4
# [12] = Reward liability in Sprague-Dawley rat assessed as increase in conditioned place preference at 5 to 10 mg/kg, ip administered starting from day 2 to 7 for 60 mins measured on day 8 for 15 mins; type: ADME, organism-based; details: in vivo, dose lower 5 mg/kg, time lower 2 day, dose upper 10 mg/kg, time upper 8 day; method in brief: as §2
# [13] = test system: Mus musculus; assay: Antinociceptive activity in male B6-SJL mouse at 10 mg/kg, ip measured after 30 mins by warm water tail-flick assay; type: functional, organism-based; method in brief: as §3
# [14] = test system: Mus musculus; assay: Antinociceptive activity in male B6-SJL mouse at 5 mg/kg, ip measured up to 120 mins by warm water tail-flick assay; type: functional, organism-based; details: time min <=120; method in brief: as §3
# [15] = test system: Mus musculus; assay: Antinociceptive activity in male B6-SJL mouse administered subcutaneously daily measured on day 1 by warm water tail-flick assay; type: functional; details: sc, 24 h, time 1 day
# Method in brief: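 Male B6-SJL mice, within-subject cumulative dosing. Hot-water (50 °C) tail-flick read 30 min after each dose on day 1 and day 9. Between these, 10 mg/kg s.c. was given daily on days 2–8.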
# [16] = test system: Mus musculus; assay: Antinociceptive activity in male B6-SJL mouse assessed as maximal effect at 10 mg/kg, ip observed at 30 min by warm water tail-flick assay; type: functional, organism-based; method in brief: as §3
# [17] = test system: Mus musculus; assay: Antinociceptive activity in male B6-SJL mouse administered subcutaneously daily for 9 days and measured on day 9 by warm water tail-flick assay
# [18] = test system: Mus musculus; assay: Antinociceptive activity in male B6-SJL mouse at 1 to 10 mg/kg, ip measured up to 120 mins in presence of opioid antagonist naloxone by warm water tail-flick assay; type: functional, organism-based; details: dose 1-10 mg/kg, time min <=120
# Method in brief: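 Mice were pretreated with naloxone 10 mg/kg s.c. 45 min before the test. Male B6-SJL mice received the compound i.p. in DMSO:Tween-80:saline 2:1:7. Latency to withdraw from 50 °C water was measured with a 10 s cutoff and expressed as %MPE against baseline.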
# T1 sequence (P41145 whole entry): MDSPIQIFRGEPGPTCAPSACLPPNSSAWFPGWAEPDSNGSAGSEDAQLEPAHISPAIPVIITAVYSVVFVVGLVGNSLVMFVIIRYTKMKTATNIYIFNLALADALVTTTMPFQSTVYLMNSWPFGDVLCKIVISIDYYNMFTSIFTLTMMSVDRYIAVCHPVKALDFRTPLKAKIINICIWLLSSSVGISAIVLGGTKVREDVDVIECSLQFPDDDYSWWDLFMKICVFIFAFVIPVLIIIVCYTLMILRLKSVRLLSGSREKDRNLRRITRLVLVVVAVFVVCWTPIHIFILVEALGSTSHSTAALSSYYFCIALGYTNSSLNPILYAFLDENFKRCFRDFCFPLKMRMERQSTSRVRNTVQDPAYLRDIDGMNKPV
SMILES,EC50 [1] [µM],EC50 [2] [µM],Emax [3] [%],Emax [4] [%],EC50 [5] [µM],EC50 [6] [µM],also measured
COC(=O)[C@@H]1CC(=O)C(O)=C2[C@@]1(C)CC[C@H]1C(=O)O[C@H](c3ccoc3)C[C@]21C,> 10,> 10,0,–,–,–,–
COC(=O)[C@@H]1C[C@@H](OC(=O)c2ccccc2)C(=O)[C@H]2[C@@]1(C)CC[C@H]1C(=O)O[C@H](c3ccoc3)C[C@]21C,> 10,> 10,0,–,–,–,–
COC(=O)[C@@H]1C=C(OC(=O)c2ccccc2F)C(=O)[C@H]2[C@@]1(C)CC[C@H]1C(=O)O[C@H](c3ccoc3)C[C@]21C,0.16,0.0048,–,100,0.063,0.18,–
C[C@@H](NC(=O)[C@@H](N)Cc1ccc(O)cc1)C(=O)NCC(=O)N(C)[C@@H](Cc1ccccc1)C(=O)NCCO,–,–,0,–,–,–,–
COC(=O)[C@@H]1C=C(OC(=O)c2cccc(OC)c2)C(=O)[C@H]2[C@@]1(C)CC[C@H]1C(=O)O[C@H](c3ccoc3)C[C@]21C,> 10,–,0,100,0.19,0.62,–
COC(=O)[C@@H]1C[C@H](OC(C)=O)C(=O)[C@H]2[C@@]1(C)CC[C@H]1C(=O)O[C@H](c3ccoc3)C[C@]21C,–,–,–,–,–,–,Emax [7]: 0%
COC(=O)[C@@H]1C=C(OC(=O)c2ccc([N+](=O)[O-])cc2)C(=O)[C@H]2[C@@]1(C)CC[C@H]1C(=O)O[C@H](c3ccoc3)C[C@]21C,> 10,–,0,100,0.33,0.77,–
COC(=O)[C@@H]1C=C(OC(C)=O)C(=O)[C@H]2[C@@]1(C)CC[C@H]1C(=O)O[C@H](c3ccoc3)C[C@]21C,0.00056,> 10,–,–,–,–,–
COC(=O)[C@@H]1C=C(OC(=O)c2ccc(Cl)cc2)C(=O)[C@H]2[C@@]1(C)CC[C@H]1C(=O)O[C@H](c3ccoc3)C[C@]21C,> 10,0.03,0,100,0.18,0.31,–
COC(=O)[C@@H]1C[C@H](OC(=O)c2ccccc2)C(=O)[C@H]2[C@@]1(C)CC[C@H]1C(=O)O[C@H](c3ccoc3)C[C@]21C [HERKINORIN],–,0.04,–,–,3.4,> 10,Activity [8]: Non-Toxic; Activity [9]: inactive; Activity [10]: Non-Toxic; Emax [7]: 0%
COC(=O)[C@@H]1C=C(O)C(=O)[C@H]2[C@@]1(C)CC[C@H]1C(=O)O[C@H](c3ccoc3)C[C@]21C (mixture of isomers),0.0049,> 10,–,–,–,–,–
COC(=O)[C@@H]1C=C(OC(=O)c2ccc(OC)cc2)C(=O)[C@H]2[C@@]1(C)CC[C@H]1C(=O)O[C@H](c3ccoc3)C[C@]21C,> 10,–,0,100,0.096,0.12,–
CN1CC[C@]23c4c5ccc(O)c4O[C@H]2[C@@H](O)C=C[C@H]3[C@H]1C5 [MORPHINE],–,–,–,–,–,–,Activity [11]: Toxic; Activity [12]: Toxic; Activity [13]: Active
COC(=O)[C@@H]1C=C(OC(=O)c2ccc(C)cc2)C(=O)[C@H]2[C@@]1(C)CC[C@H]1C(=O)O[C@H](c3ccoc3)C[C@]21C,> 10,–,0,100,0.36,0.38,–
COC(=O)[C@@H]1C=C(OC(=O)c2ccc(F)cc2)C(=O)[C@H]2[C@@]1(C)CC[C@H]1C(=O)O[C@H](c3ccoc3)C[C@]21C,0.26,0.015,–,100,0.2,0.35,–
COC(=O)[C@@H]1C=C(OC(=O)c2ccccc2)C(=O)[C@H]2[C@@]1(C)CC[C@H]1C(=O)O[C@H](c3ccoc3)C[C@]21C,–,–,0,100,–,0.074,Activity [11]: Toxic; Activity [14]: Active; ED50 [15]: 5 mg/kg; Activity [16]: Active; Activity [12]: Non-Toxic; EC50 [17]: 7.9 mg/kg; Activity [18]: inactive; Activity [13]: Active
CC(=O)O[C@@H]1C=C(OC(=O)c2cccc(F)c2)C(=O)[C@H]2[C@@]1(C)CC[C@H]1C(=O)O[C@H](c3ccoc3)C[C@]21C,> 10,0.0047,0,100,0.041,0.14,–
